Laboratory results: ChEMBL document CHEMBL3085664, “Structure-activity relationship of imidazopyridinium analogues as antagonists of neuropeptide s receptor” (J Med Chem, 2013)

What was measured:
Neuropeptide S receptor [1] = target: T1, Neuropeptide S receptor (Homo sapiens, UniProt Q6W5P4); assay: Antagonist activity at neuropeptide S receptor (unknown origin) expressed in CHO cells assessed as inhibition of NPS-induced calcium mobilization after 10 mins by fluorescence assay; type: functional, cell-based
T1 sequence (Q6W5P4 whole entry): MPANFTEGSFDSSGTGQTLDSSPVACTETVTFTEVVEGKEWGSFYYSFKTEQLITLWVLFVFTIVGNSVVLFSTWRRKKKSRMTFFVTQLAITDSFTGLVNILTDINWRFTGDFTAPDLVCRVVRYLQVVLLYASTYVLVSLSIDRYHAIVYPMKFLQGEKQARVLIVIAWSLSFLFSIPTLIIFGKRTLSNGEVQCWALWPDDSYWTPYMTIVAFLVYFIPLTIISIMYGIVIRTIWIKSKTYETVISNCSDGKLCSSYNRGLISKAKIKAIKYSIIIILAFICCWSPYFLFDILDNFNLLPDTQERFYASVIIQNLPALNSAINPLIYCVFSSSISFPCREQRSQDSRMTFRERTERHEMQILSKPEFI
Method in brief: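 CHO-NPSR cells, 2000/well in 1536-well plates, incubated overnight, then loaded with no-wash calcium dye for 1 h at 37°C. Compound in DMSO was added for 10 min. Baseline fluorescence was recorded 6 s at 1 Hz, then EC80 NPS in stimulation buffer was added and recording continued 4 min at 1 Hz on a kinetic reader. IC50 is the mean with SD of two independent experiments in duplicate.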

Neuropeptide S receptor [2] = target: T1, Neuropeptide S receptor; assay: Antagonist activity at neuropeptide S receptor (unknown origin) assessed as intracellular calcium level by cell based assay; type: functional
Method in brief: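 CHO cells stably expressing NPSR were seeded at 2000 cells/well and incubated overnight at 37 °C, 5% CO2. They were loaded with no-wash calcium dye for 1 h, then preincubated with compound in DMSO for 10 min. Stimulation used NPS at EC80 in PBS/0.1% BSA/0.05% Tween-20 with 500 µM Ro 20-1724. Kinetic fluorescence was read at 1 Hz: 6 s baseline, then 4 min. IC50 is the mean ± SD of two independent experiments, each in duplicate.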

Neuropeptide S receptor [3] = target: T1, Neuropeptide S receptor; assay: Antagonist activity at neuropeptide S receptor (unknown origin) assessed as cAMP level by cell based assay; type: functional
Method in brief: (§1)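 CHO cells stably expressing NPSR, 1800 cells/well in 1536-well format, seeded overnight at 37°C in medium without Geneticin. Stimulation buffer (PBS, 0.1% BSA, 0.05% Tween-20, 500µM Ro 20-1724, EC80 NPS) was added for 30 min at 37°C. cAMP was read by HTRF (d2-cAMP/cryptate anti-cAMP in lysis buffer, 30 min). IC50 is the mean with SD of two independent experiments, each run in duplicate.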

Neuropeptide S receptor [4] = target: T1, Neuropeptide S receptor; assay: Displacement of [125I]Tyr10-NPS from neuropeptide S receptor (unknown origin)
Method in brief: (§2)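 Whole CHO cells stably expressing human NPSR at 90–95% confluency in 24-well plates. Cells were incubated with 0.15 nM [125I]Y10-NPS plus increasing compound or unlabeled NPS in DMEM/0.1% BSA, 20°C, 1.5 hr. Nonspecific binding was defined with 1 µM unlabeled human NPS. Cells were washed, lysed in 1 N NaOH and counted by liquid scintillation. IC50 from one experiment in duplicate.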

[5] = target: T2, Neuropeptide S receptor (Homo sapiens) (UniProt Q6W5P4); assay: Antagonist activity at neuropeptide S receptor (unknown origin) expressed in CHO cells assessed as inhibition of NPS-induced ERK activation at 50 uM after 20 mins by HTRF assay relative to control; type: cell-based
T2 sequence (whole entry): T1 sequence (Q6W5P4 whole entry)

Neuropeptide S receptor [6] = target: T1, Neuropeptide S receptor; assay: Antagonist activity at neuropeptide S receptor (unknown origin) expressed in CHO cells assessed as cAMP level after 30 mins by […] assay; type: functional, cell-based; method in brief: as §1
Neuropeptide S receptor [7] = target: T1, Neuropeptide S receptor; assay: Antagonist activity at neuropeptide S receptor (unknown origin) expressed in CHO cells assessed as inhibition of NPS-induced ERK activation after 20 mins by HTRF assay; type: cell-based
[8] = Metabolic stability in mouse liver microsomes assessed as compound remaining after 60 mins in presence NADPH; type: ADME, Microsome; conditions: read-out: Stability
Method in brief: (§3)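 Compound was incubated with mouse liver microsomes, and percent parent remaining was determined at 15, 30 and 60 min. Values are means from a single experiment run in duplicate.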

Neuropeptide S receptor [9] = target: T1, Neuropeptide S receptor; assay: Displacement of [125I]Tyr10-NPS from human neuropeptide S receptor expressed in CHO cells after 1.5 hrs by liquid scintillation counting; type: cell-based; method in brief: as §2
[10] = Metabolic stability in mouse liver microsomes assessed as compound remaining after 60 mins in absence NADPH; type: ADME, Microsome; conditions: read-out: Stability; method in brief: as §3
[11] = Metabolic stability in mouse liver microsomes assessed as compound remaining after 15 mins in presence NADPH; type: ADME, Microsome; conditions: read-out: Stability; method in brief: as §3
[12] = Metabolic stability in mouse liver microsomes assessed as compound remaining after 30 mins in presence NADPH; type: ADME, Microsome; conditions: read-out: Stability; method in brief: as §3
[13] = Metabolic stability in mouse liver microsomes assessed as compound remaining after 15 mins in absence NADPH; type: ADME, Microsome; conditions: read-out: Stability; method in brief: as §3
[14] = Metabolic stability in mouse liver microsomes assessed as compound remaining after 30 mins in absence NADPH; type: ADME, Microsome; conditions: read-out: Stability; method in brief: as §3

Structure (SMILES)	IC50 (Neuropeptide S receptor [1]; read-out: IC50)	IC50 (Neuropeptide S receptor [6]; read-out: IC50)	other results
C[n+]1cc(C(O)(c2ccccc2)c2ccccc2)n2ccccc21.O=C([O-])C(F)(F)F			IC50 (Neuropeptide S receptor [1]; cho): Not Active
COc1ccc(C2c3c(ccc4ccccc34)OC3N=CN(CCN4CCOCC4)C(=N)C32)cc1OC (stereo not given)			IC50 (Neuropeptide S receptor [2]): 1400 nM; IC50 (Neuropeptide S receptor [3]): 4900 nM; IC50 (Neuropeptide S receptor [4]): 190 nM
Cc1c(P(=S)(c2ccccc2)c2ccccc2)c2ccccc2n1C	2800 nM		inhibition [5]: < 50%; IC50 (Neuropeptide S receptor [6]; cho): Not Active
Cc1c(C(O)(c2ccccc2)c2ccccc2)n2ccccc2[n+]1C.O=C([O-])C(F)(F)F			IC50 (Neuropeptide S receptor [1]; cho): Not Active
Cc1c(P(=S)(c2ccccc2)c2ccccc2)n2ccccc2[n+]1C/C=C/c1ccc(F)c(Br)c1	45 nM	840 nM	
Cc1nc2ccccn2c1P(=O)(c1ccccc1)c1ccccc1	27000 nM		IC50 (Neuropeptide S receptor [6]; cho): Not Active
Cc1c(P(=S)(c2ccccc2)c2ccccc2)n2ccccc2[n+]1CCCCCc1ccccc1	13 nM	710 nM	IC50 (Neuropeptide S receptor [7]): 6.2 nM
Cc1c(P(=S)(c2ccccc2)c2ccccc2)n2ccccc2[n+]1CCCc1ccccc1	< 0.5 nM	110 nM	
Cc1c(P(=S)(c2ccccc2)c2ccccc2)n2ccccc2[n+]1C/C=C/c1cccc(Cl)c1	9.2 nM	220 nM	
Cc1c(P(=S)(c2ccccc2)c2ccccc2)n2ccccc2[n+]1C/C=C/c1ccc2ccccc2c1	64 nM	1300 nM	
Cc1c(P(=S)(c2ccccc2)c2ccccc2)n2ccccc2[n+]1C/C=C/c1ccccc1Cl	3.4 nM	94 nM	
Cc1nc2ccccn2c1P(=S)(c1ccccc1)c1ccccc1	1000 nM	18000 nM	IC50 (Neuropeptide S receptor [7]): 9.1 nM
Cc1nc2ccccn2c1C(O)(c1ccccc1)c1ccccc1			IC50 (Neuropeptide S receptor [1]; cho): Not Active
Cc1c(P(=S)(c2ccccc2)c2ccccc2)n2ccccc2[n+]1CCCCc1ccccc1	< 0.5 nM	940 nM	IC50 (Neuropeptide S receptor [7]): 15 nM
Cc1c(P(=S)(c2ccccc2)c2ccccc2)n2ccccc2[n+]1C/C=C/c1ccc(Cl)cc1	2.2 nM	120 nM	
Cc1c(P(=S)(c2ccccc2)c2ccccc2)n2ccccc2[n+]1Cc1ccccc1	32 nM	1300 nM	IC50 (Neuropeptide S receptor [7]): 16 nM

Structure (SMILES)	IC50 (Neuropeptide S receptor [1]; read-out: IC50)	IC50 (Neuropeptide S receptor [6]; read-out: IC50)	other results
Cc1c(P(=S)(c2ccccc2)c2ccccc2)n2ccccc2[n+]1C/C=C/c1ccc(F)cc1	3.4 nM	71 nM	
CCC(C)(CCN1CCOCC1)N(Cc1cc2ccccc2n(C)c1=O)C(=O)C1CCCCC1 (stereo not given)	55 nM	1.2 nM	remaining at 1 h [8]: 0%; IC50 (Neuropeptide S receptor [9]): 6.7 nM; remaining at 1 h [10]: 94%; remaining at 0.25 h [11]: 0%; remaining at 0.5 h [12]: 0%; remaining at 0.25 h [13]: 103%; remaining at 0.5 h [14]: 97%; IC50 (Neuropeptide S receptor [7]): 11 nM; IC50 (Neuropeptide S receptor [4]): 1.3 nM
O=C(NCc1ccccc1)N1CCN2C(=O)OC(c3ccccc3)(c3ccccc3)C2C1 (stereo not given)			IC50 (Neuropeptide S receptor [2]): 26 nM
Cc1c(P(=S)(c2ccccc2)c2ccccc2)n2ccccc2[n+]1CCc1ccccc1	73 nM	2100 nM	IC50 (Neuropeptide S receptor [7]): 16 nM
Cc1ccc(/C=C/C[n+]2c(C)c(P(=S)(c3ccccc3)c3ccccc3)n3ccccc32)cc1	9 nM	330 nM	
Cc1c(P(=S)(c2ccccc2)c2ccccc2)n2ccccc2[n+]1C/C=C/c1ccc(C(F)(F)F)cc1	4.5 nM	400 nM	
C[n+]1cc(P(=S)(c2ccccc2)c2ccccc2)n2ccccc21	2500 nM	39000 nM	inhibition [5]: < 50%
Cc1c(P(=S)(c2ccccc2)c2ccccc2)n2ccccc2[n+]1C/C=C/c1ccc(Br)cc1	5.7 nM	170 nM	
O=P(c1ccccc1)(c1ccccc1)c1cnc2ccccn12			IC50 (Neuropeptide S receptor [1]; cho): Not Active
Cc1c(P(=S)(c2ccccc2)c2ccccc2)n2ccccc2[n+]1C/C=C/c1cccc(Br)c1	23 nM	670 nM	
c1ccc(P(c2ccccc2)c2cnc3ccccn23)cc1	35000 nM		IC50 (Neuropeptide S receptor [6]; cho): Not Active
OC(c1ccccc1)(c1ccccc1)c1cnc2ccccn12			IC50 (Neuropeptide S receptor [1]; cho): Not Active
Cn1cc(P(=S)(c2ccccc2)c2ccccc2)c2ccccc21	7300 nM		IC50 (Neuropeptide S receptor [6]; cho): Not Active
S=P(c1ccccc1)(c1ccccc1)c1cnc2ccccn12	4030 nM	63000 nM	inhibition [5]: < 50%
O=C1c2ccccc2C(=O)C1(c1ccccc1)N1CCN(Cc2ccccc2)CC1			IC50 (Neuropeptide S receptor [2]): 27 nM
COc1cccc(/C=C/C[n+]2c(C)c(P(=S)(c3ccccc3)c3ccccc3)n3ccccc32)c1	3.2 nM	110 nM	
